Experimental data from ChEMBL document CHEMBL1765023, “Acetyl analogs of combretastatin A-4: synthesis and biological studies” (Bioorg Med Chem, 2011).
pEC50, pIC50: −log10 of the molar value. ≈ marks a conversion by molar mass, not a printed value.

Assays:
Mus musculus [1] = experiment: Toxicity in DBA2 mouse assessed as change in platelet count at 75 mg/kg, ip QD administered on alternate days for 17 days measured on day 23 relative to control; type: organism-based; design: dose 75 mg/kg, route intraperitoneal; settings: in vivo, 408 h
Procedure, shortened: (§1)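 Healthy female DBA2 mice, 5–7 weeks old, five per group, received 75 mg/kg ip on days 1, 5, 9, 13 and 17. Vehicle was PET (PEG400/ethanol/Tween 80, 6:3:1), 5% glucose and DMSO, with final ethanol 15% and DMSO 10%. Controls received 100 µL vehicle. Body weight was measured every other day. At sacrifice on day 23, blood counts (hematocrit, WBC, granulocytes, platelets) and liver, kidney and spleen appearance and weight were assessed.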

NCI-H23 = experiment: Growth inhibition of human NCI-H23 cells after 48 hrs by sulforhodamine B assay; type: functional; settings: NCI-H23, 48 h
Procedure, shortened: (§2)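 NCI 60 human cancer cell line screen run at the National Cancer Institute. Cells had 48 h continuous exposure, and proliferation was read by sulforhodamine B staining. GI50 (50% growth inhibition) was taken from dose–response curves.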

NCI-H322M = experiment: Growth inhibition of human NCI-H322M cells after 48 hrs by sulforhodamine B assay; type: functional; procedure, shortened: as §2
NCI-H460 = experiment: Growth inhibition of human NCI-H460 cells after 48 hrs by sulforhodamine B assay; type: functional; settings: NCI-H460, 48 h; procedure, shortened: as §2
COLO 205 = experiment: Growth inhibition of human COLO205 cells after 48 hrs by sulforhodamine B assay; type: functional; settings: COLO 205, 48 h; procedure, shortened: as §2
HCC 2998 = experiment: Growth inhibition of human HCC2998 cells after 48 hrs by sulforhodamine B assay; type: functional; settings: HCC 2998, 48 h; procedure, shortened: as §2
HCT-116 = experiment: Growth inhibition of human HCT116 cells after 48 hrs by sulforhodamine B assay; type: functional; settings: HCT-116, 48 h; procedure, shortened: as §2
HT-29 = experiment: Growth inhibition of human HT-29 cells after 48 hrs by sulforhodamine B assay; type: functional; settings: HT-29, 48 h; procedure, shortened: as §2
KM12 = experiment: Growth inhibition of human KM12 cells after 48 hrs by sulforhodamine B assay; type: functional; settings: KM12, 48 h; procedure, shortened: as §2
SW-620 = experiment: Growth inhibition of human SW620 cells after 48 hrs by sulforhodamine B assay; type: functional; settings: SW-620, 48 h
Procedure, shortened: (§3)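 Tested in the NCI 60 human cancer cell line panel. Cells were exposed continuously for 48 h and proliferation was read by sulforhodamine B staining. GI50 (concentration for 50% growth inhibition), TGI (total growth inhibition) and LC50 were taken from dose–response curves.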

SF-268 = experiment: Growth inhibition of human SF268 cells after 48 hrs by sulforhodamine B assay; type: functional; settings: SF-268, 48 h; procedure, shortened: as §2
SF-295 = experiment: Growth inhibition of human SF295 cells after 48 hrs by sulforhodamine B assay; type: functional; settings: SF-295, 48 h; procedure, shortened: as §2
MDA-MB-435 = experiment: Growth inhibition of human MDA-MB-435 cells after 48 hrs by sulforhodamine B assay; type: functional; settings: MDA-MB-435, 48 h; procedure, shortened: as §2
SK-MEL-28 = experiment: Growth inhibition of human SK-MEL-28 cells after 48 hrs by sulforhodamine B assay; type: functional; settings: SK-MEL-28, 48 h; procedure, shortened: as §2
IGROV-1 = experiment: Growth inhibition of human IGROV1 cells after 48 hrs by sulforhodamine B assay; type: functional; settings: IGROV-1, 48 h; procedure, shortened: as §2
OVCAR-8 = experiment: Growth inhibition of human OVCAR8 cells after 48 hrs by sulforhodamine B assay; type: functional; settings: OVCAR-8, 48 h; procedure, shortened: as §2
SK-OV-3 = experiment: Growth inhibition of human SKOV3 cells after 48 hrs by sulforhodamine B assay; type: functional; settings: SK-OV-3, 48 h; procedure, shortened: as §3
SN12C = experiment: Growth inhibition of human SN12C cells after 48 hrs by sulforhodamine B assay; type: functional; procedure, shortened: as §3
TK-10 = experiment: Growth inhibition of human TK10 cells after 48 hrs by sulforhodamine B assay; type: functional; settings: TK-10, 48 h; procedure, shortened: as §3
DU-145 = experiment: Growth inhibition of human DU145 cells after 48 hrs by sulforhodamine B assay; type: functional; settings: DU-145, 48 h; procedure, shortened: as §2
MCF7 = experiment: Growth inhibition of human MCF7 cells after 48 hrs by sulforhodamine B assay; type: functional; settings: MCF7, 48 h; procedure, shortened: as §2
MDA-MB-231 = experiment: Growth inhibition of human MDA-MB-231 cells after 48 hrs by sulforhodamine B assay; type: functional; settings: MDA-MB-231, 48 h; procedure, shortened: as §2
BT-549 = experiment: Growth inhibition of human BT549 cells after 48 hrs by sulforhodamine B assay; type: functional; settings: BT-549, 48 h; procedure, shortened: as §2
MDA-MB-468 = experiment: Growth inhibition of human MDA-MB-468 cells after 48 hrs by sulforhodamine B assay; type: functional; settings: MDA-MB-468, 48 h; procedure, shortened: as §2
[2] = Induction of microtubule depolymerization in […] cells for 18 hrs by indirect immunofluorescence microscopic analysis; type: cell-based
Procedure, shortened: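 Uses A-10 cells, a non-transformed line that arrests in interphase under microtubule-targeting agents. Cells were treated for 18 h and interphase microtubules were visualized by indirect immunofluorescence microscopy, with vehicle-treated controls. Depolymerization was screened at concentrations below 30 µM. For EC50, a range of concentrations was tested, and EC50 is the concentration causing 50% loss of cellular microtubules by microscopy.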

Mus musculus [3] = experiment: Toxicity in DBA2 mouse assessed as change in color, weight and size in liver at 75 mg/kg, ip QD administered on alternate days for 17 days measured on day 23 relative to control; type: organism-based; design: dose 75 mg/kg, route intraperitoneal; settings: in vivo, 408 h; procedure, shortened: as §1
Mus musculus [4] = experiment: Toxicity in DBA2 mouse assessed as change in color, weight and size in kidney at 75 mg/kg, ip QD administered on alternate days for 17 days measured on day 23 relative to control; type: organism-based; design: dose 75 mg/kg, route intraperitoneal; settings: in vivo, 408 h; procedure, shortened: as §1
Mus musculus [5] = experiment: Toxicity in DBA2 mouse assessed as change in hematocrit at 75 mg/kg, ip QD administered on alternate days for 17 days measured on day 23 relative to control; type: organism-based; design: dose 75 mg/kg, route intraperitoneal; settings: in vivo, 408 h; procedure, shortened: as §1
Mus musculus [6] = experiment: Toxicity in DBA2 mouse assessed as change in granulocyte count at 75 mg/kg, ip QD administered on alternate days for 17 days measured on day 23 relative to control; type: organism-based; design: dose 75 mg/kg, route intraperitoneal; settings: in vivo, 408 h; procedure, shortened: as §1
[7] = Solubility of the compound in water by multiscreen solubility; type: physicochemical
Procedure, shortened: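 Aqueous solubility was measured with a modified Multiscreen Solubility filter-plate protocol. The assay ceiling is 500 µM, and two independent experiments were run.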

L1210 = experiment: Cytotoxicity against mouse L1210 cells by MTT assay; type: functional, cell-based
EKVX = experiment: Growth inhibition of human EKVX cells after 48 hrs by sulforhodamine B assay; type: functional; procedure, shortened: as §2

Compound: COc1ccc(/C=C(/C(C)=O)c2cc(OC)c(OC)c(OC)c2)cc1O
- Activity (Mus musculus [1]): Non-toxic
- GI50 (NCI-H23): 355 nM
- TGI (NCI-H23; read-out: pTGI): > 100000 nM
- GI50 (NCI-H322M): 513 nM
- TGI (NCI-H322M; read-out: pTGI): > 100000 nM
- GI50 (NCI-H460): 263 nM
- TGI (NCI-H460; read-out: pTGI (converted)): 1320 nM
- GI50 (COLO 205): 10700 nM
- TGI (COLO 205; read-out: pTGI (converted)): 37200 nM
- GI50 (HCC 2998): 1320 nM
- TGI (HCC 2998; read-out: pTGI (converted)): 11500 nM
- GI50 (HCT-116): 331 nM
- TGI (HCT-116; read-out: pTGI): > 100000 nM
- GI50 (HT-29): 3630 nM
- TGI (HT-29; read-out: pTGI (converted)): 15500 nM
- GI50 (KM12): 112 nM
- TGI (KM12; read-out: pTGI (converted)): 1950 nM
- GI50 (SW-620): 91.2 nM
- TGI (SW-620; read-out: pTGI (converted)): 53700 nM
- GI50 (SF-268): 363 nM
- TGI (SF-268; read-out: pTGI (converted)): 16600 nM
- GI50 (SF-295): 263 nM
- TGI (SF-295; read-out: pTGI (converted)): 1050 nM
- GI50 (MDA-MB-435): 25.7 nM
- TGI (MDA-MB-435; read-out: pTGI (converted)): 75.9 nM
- GI50 (SK-MEL-28): 100000 nM
- TGI (SK-MEL-28; read-out: pTGI): > 100000 nM
- GI50 (IGROV-1): 316 nM
- TGI (IGROV-1; read-out: pTGI): > 100000 nM
- GI50 (OVCAR-8): 372 nM
- TGI (OVCAR-8; read-out: pTGI): > 100000 nM
- GI50 (SK-OV-3): 417 nM
- TGI (SK-OV-3; read-out: pTGI): > 100000 nM
- GI50 (SN12C): 776 nM
- TGI (SN12C; read-out: pTGI): > 100000 nM
- GI50 (TK-10): 18200 nM
- TGI (TK-10; read-out: pTGI): > 100000 nM
- GI50 (DU-145): 257 nM
- TGI (DU-145; read-out: pTGI (converted)): 813 nM
- GI50 (MCF7): 195 nM
- TGI (MCF7; read-out: pTGI): > 100000 nM
- GI50 (MDA-MB-231): 575 nM
- TGI (MDA-MB-231; read-out: pTGI): > 100000 nM
- GI50 (BT-549): 427 nM
- TGI (BT-549; read-out: pTGI (converted)): 14100 nM
- GI50 (MDA-MB-468): 170 nM
- TGI (MDA-MB-468; read-out: pTGI (converted)): 550 nM
- pEC50 [2]: 5.74
- Activity (Mus musculus [3]): Non-toxic
- Activity (Mus musculus [4]): Non-toxic
- Activity (Mus musculus [5]): Non-toxic
- Activity (Mus musculus [6]): Non-toxic
- solubility [7]: 456 µM (≈ 163 µg/mL)
- pIC50 (L1210): 6.35
- GI50 (EKVX): 5250 nM
- TGI (EKVX; read-out: pTGI): > 100000 nM
